Results: ChEMBL document CHEMBL2331205, “Anti-hepatitis B virus and anti-cancer activities of novel isoflavone analogs” (Eur J Med Chem, 2013)

What was measured:
A549 = test: Growth inhibition of human A549 cells after 48 hrs by MTT assay; format: functional, cell-based; conditions: A549, 48 h
Procedure, shortened: (§1)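 Cells seeded at 8000/well, treated 24 h later in duplicate with a range of concentrations (DMSO stock 10 g/L diluted in fresh medium), 48 h at 37 °C, 5% CO2. MTT (5 mg/ml in PBS) added for 4 h, formazan dissolved in DMSO, absorbance read at 570 nm. IC50 is the concentration giving 50% survival.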

[1] = Growth inhibition of human QGY7701 cells after 48 hrs by MTT assay; format: functional; conditions: QGY7701, 48 h; procedure, shortened: as §1
Huh-7 = test: Growth inhibition of human HuH7 cells after 48 hrs by MTT assay; format: functional, cell-based; conditions: Huh-7, 48 h; procedure, shortened: as §1
[2] = Cytotoxicity against human HepG2(2.2.15) cells compound treated for 48 hrs followed by incubation for 9 days by MTT assay; format: cell-based
Procedure, shortened: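 HepG2 2.2.15 cells kept 48 h in plates before adding compounds (DMSO stocks serially diluted in medium), then incubated at 37 °C for 9 days. Media-only wells as blank. MTT (5 g/L) added 4 h before lysis in 10% SDS/50% DMF, pH 7.2; OD at 570 nm gives percent cell death; CC50 derived.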

Hepatitis B virus [3] = test: Antiviral activity against HBV infected in human HepG2(2.2.15) cells assessed as inhibition of HBsAg production after 9 days by ELISA; format: functional, organism-based; conditions: HepG2 2.2.15, 216 h
Procedure, shortened: (§2)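 HepG2 2.2.15 cells (HBV-producing) given a range of compound concentrations for nine days; culture supernatants collected and HBsAg or HBeAg levels measured by ELISA. IC50 taken as the concentration giving 50% inhibition of antigen level.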

[4] = Growth inhibition of human L02 cells after 48 hrs by MTT assay; format: functional, cell-based; conditions: L02, 48 h; procedure, shortened: as §1
HeLa = test: Growth inhibition of human HeLa cells after 48 hrs by MTT assay; format: functional, cell-based; procedure, shortened: as §1
[5] = Selectivity index, ratio of CC50 for human HepG2(2.2.15) cells to IC50 for HBV infected in human HepG2(2.2.15) cells assessed as inhibition of HBeAg production; format: functional
Procedure, shortened: (§3)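 Selectivity index calculated as CC50 in HepG2 2.2.15 cells (MTT, 9-day exposure) divided by IC50 for HBeAg or HBsAg reduction (ELISA of 9-day supernatants).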

Hepatitis B virus [6] = test: Antiviral activity against HBV infected in human HepG2(2.2.15) cells assessed as inhibition of HBeAg production after 9 days by ELISA; format: functional, organism-based; conditions: HepG2 2.2.15, 216 h; procedure, shortened: as §2
[7] = Selectivity index, ratio of CC50 for human HepG2(2.2.15) cells to IC50 for HBV infected in human HepG2(2.2.15) cells assessed as inhibition of HBsAg production; format: functional; procedure, shortened: as §3
Hepatitis B virus [8] = test: Antiviral activity against HBV infected in human HepG2(2.2.15) cells assessed as inhibition of viral replication after 9 days by fluorescence PCR method; format: functional, organism-based; conditions: HepG2 2.2.15, 216 h
Procedure, shortened: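 HepG2 2.2.15 cells given a range of compound concentrations for nine days; HBV DNA quantified by fluorescence PCR. IC50 taken as the concentration giving 50% inhibition of HBV DNA replication.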

[9] = Selectivity index, ratio of CC50 for human HepG2(2.2.15) cells to IC50 for HBV infected in human HepG2(2.2.15) cells assessed as inhibition of viral replication; format: functional
Procedure, shortened: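 Selectivity index calculated as CC50 in HepG2 2.2.15 cells (MTT, 9-day exposure) divided by IC50 for HBV DNA reduction measured by fluorescence PCR after 9 days.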

SMILES	IC50 (A549) [µM]	IC50 (Huh-7) [µM]	IC50 (Hepatitis B virus [3]) [µM]	IC50 (HeLa) [µM]	IC50 (Hepatitis B virus [6]) [µM]	IC50 (Hepatitis B virus [8]) [µM]	IC50 [1] [µM]	CC50 at 48 h [2] [µM]	IC50 [4] [µM]	Ratio CC50/IC50 [5]	Ratio CC50/IC50 [7]	Ratio CC50/IC50 [9]
COc1ccc2c(=O)c(/C=C/C(=O)NCc3ccc(F)cc3)coc2c1	> 100	20.9	58.8	> 100	> 100	11.2	7.96	133	> 200		2.26	11.84
O=C(/C=C/c1coc2cc(O)ccc2c1=O)NCCc1ccc(F)cc1	6.84	> 100	14.6	> 100	15.4	> 100	> 100	102	> 200	6.64	7.03	
COc1ccc2c(=O)c(/C=C/C(=O)NCc3ccccc3)coc2c1	11.8	13.6	> 100	33.4	> 100	56.8	> 100	376	> 200			6.62
O=C(/C=C/c1coc2cc(O)ccc2c1=O)NCc1ccccc1	> 100	4.69	> 100	> 100	> 100	> 100	63	436	> 200			
COc1ccc2c(=O)c(/C=C/C(=O)NCCc3ccc(F)cc3)coc2c1	18.9	29.2	14.7	> 100	14.7	> 100	24.8	786	> 200	53.45	53.64	
COc1ccc2c(=O)c(/C=C/C(=O)NCc3ccccc3F)coc2c1	> 100	8.45	52.1	> 100	> 100	68.6	34	146	> 200		2.8	2.13

Further lines, with some results ahead:

IC50 (A549) [µM]	IC50 (Huh-7) [µM]	IC50 (Hepatitis B virus [3]) [µM]	IC50 (HeLa) [µM]	IC50 (Hepatitis B virus [6]) [µM]	IC50 (Hepatitis B virus [8]) [µM]	SMILES	IC50 [1] [µM]	CC50 at 48 h [2] [µM]	IC50 [4] [µM]	Ratio CC50/IC50 [5]	Ratio CC50/IC50 [7]	Ratio CC50/IC50 [9]
51	9.05	16	> 100	16.9	> 100	COc1ccc2c(=O)c(/C=C/C(=O)Nc3ccccc3)coc2c1	14	523	> 200	30.85	32.7	
23	> 100	> 100	13	> 100	14.2	COc1ccc(NC(=O)/C=C/c2coc3cc(OC)ccc3c2=O)cc1	> 100	718	> 200			50.38
23.4	26.9	14.9	7.27	15.8	> 100	COc1ccc2c(=O)c(/C=C/C(=O)Nc3ccccc3C)coc2c1	22.4	59.7	> 200	3.77	4	
> 100	32.3	> 100	> 100	> 100	> 100	COc1ccc2c(=O)c(/C=C/C(=O)Nc3ccccc3OC)coc2c1	17.6	1050	> 200			
12.8	11.1	> 100	19.2	> 100	> 100	COc1cccc(NC(=O)/C=C/c2coc3cc(OC)ccc3c2=O)c1	39.1	1130	> 200			
12.8	> 100	> 100	> 100	> 100	7.01	COc1ccc(NC(=O)/C=C/c2coc3cc(O)ccc3c2=O)cc1	> 100	976	> 200			139.21
15.5	11.1	> 100	58.4	> 100	> 100	COc1ccc2c(=O)c(/C=C/C(=O)Nc3cc(C)ccc3C)coc2c1	> 100	1100	> 200			
